{"source": "ChEMBL document CHEMBL4145447", "about": "“4-arylamidobenzyl substituted 5-bromomethylene-2(5H)-furanones for chronic bacterial infection” (Eur J Med Chem, 2018)", "key": {"[1]": {"biological_target": "Elastase (Pseudomonas aeruginosa (strain ATCC 15692 / PAO1 / 1C / PRS 101 / LMG12228)) (UniProt P14756)", "sequence (P14756 198-498 limits assumed)": "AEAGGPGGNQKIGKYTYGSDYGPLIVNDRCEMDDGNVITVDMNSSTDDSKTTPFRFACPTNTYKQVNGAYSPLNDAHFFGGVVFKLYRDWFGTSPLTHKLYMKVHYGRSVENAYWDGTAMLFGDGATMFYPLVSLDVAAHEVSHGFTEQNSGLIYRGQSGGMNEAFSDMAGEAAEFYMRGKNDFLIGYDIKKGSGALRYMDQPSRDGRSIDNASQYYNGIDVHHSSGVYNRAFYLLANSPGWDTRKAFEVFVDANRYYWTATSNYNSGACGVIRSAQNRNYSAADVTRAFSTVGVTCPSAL", "assay": "Inhibition of Pseudomonas aeruginosa PAO1 GFP-fused quorum sensing lasB at 10 uM measured every 15 mins up to 12 hrs by GFP reporter gene assay relative to control", "summary_of_the_method": "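GFP reporter strains of P. aeruginosa PAO1 (lasB-, rhlA- or pqsA-promoter fused to unstable gfp(ASV)) grown overnight in LB at 37 °C, 200 rpm, 18 h, then diluted 1:100. Culture mixed 1:1 with compound diluted in LB from 10 mM DMSO stock (0.1% DMSO final). Fluorescence (ex 485/em 528 nm) read every 15 min at 37 °C for ≥12 h.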"}, "RAW264.7 [2]": {"test_system": "RAW264.7", "assay": "Anti-inflammatory activity in mouse RAW264.7 cells assessed as inhibition of LPS-induced NO production at 10 uM preincubated for 2 hrs followed by LPS stimulation and measured after 48 hrs by Griess method relative to control", "type": "functional", "summary_of_the_method": "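RAW264.7 cells seeded at 5 × 10^4/well and cultured 18 h, then given 10 µM compound plus LPS 100 ng/mL for 48 h at 37 °C. Supernatant mixed 1:1 with Griess reagent (1% sulfanilamide, 0.1% naphthylethylenediamine in 5% phosphoric acid) for 10 min; nitrite read at OD540.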"}, "[3]": {"assay": "Cytotoxicity against mouse RAW264.7 cells assessed as cell viability at 10 uM after 48 hrs by MTT assay relative to control", "type": "cell-based", "conditions": "read-out: Activity", "summary_of_the_method": "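MTT viability: RAW264.7 cells (4 × 10^4/well) in DMEM + 10% FBS exposed to compounds diluted in DMEM for 48 h. MTT 0.5 mg/mL added for 4 h in the dark, formazan dissolved in DMSO, read at 570 nm. Viability = treated/medium-only control × 100; three independent experiments.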"}, "RAW264.7 [4]": {"test_system": "RAW264.7", "assay": "Anti-inflammatory activity in mouse RAW264.7 cells assessed as inhibition of LPS-induced TNF-alpha production by measuring TNF-alpha level at 10 uM preincubated for 2 hrs followed by LPS stimulation and measured after 6 hrs by ELISA (reference value: 11922 +/- 628.4 pg/ml)", "type": "functional"}, "RAW264.7 [5]": {"test_system": "RAW264.7", "assay": "Anti-inflammatory activity in mouse RAW264.7 cells assessed as inhibition of LPS-induced TNF-alpha production by measuring TNF-alpha level at 10 uM preincubated for 2 hrs followed by LPS stimulation and measured after 24 hrs by ELISA (reference value: 24216 +/- 498.7 pg/ml)", "type": "functional"}, "RAW264.7 [6]": {"test_system": "RAW264.7", "assay": "Anti-inflammatory activity in mouse RAW264.7 cells assessed as inhibition of LPS-induced IL-6 production by measuring […] level at 10 uM preincubated for 2 hrs followed by LPS stimulation and measured after 6 hrs by ELISA (reference value: 94.6 +/- 5.9 pg/ml)", "type": "functional"}, "RAW264.7 [7]": {"test_system": "RAW264.7", "assay": "Anti-inflammatory activity in mouse RAW264.7 cells assessed as inhibition of LPS-induced IL-6 production by measuring […] level at 10 uM preincubated for 2 hrs followed by LPS stimulation and measured after 12 hrs by ELISA (reference value: 175.2 +/- 10.2 pg/ml)", "type": "functional"}, "[8]": {"biological_target": "T1, Peroxisome proliferator-activated receptor gamma (Mus musculus) (UniProt P37238)", "T1 sequence (whole entry)": "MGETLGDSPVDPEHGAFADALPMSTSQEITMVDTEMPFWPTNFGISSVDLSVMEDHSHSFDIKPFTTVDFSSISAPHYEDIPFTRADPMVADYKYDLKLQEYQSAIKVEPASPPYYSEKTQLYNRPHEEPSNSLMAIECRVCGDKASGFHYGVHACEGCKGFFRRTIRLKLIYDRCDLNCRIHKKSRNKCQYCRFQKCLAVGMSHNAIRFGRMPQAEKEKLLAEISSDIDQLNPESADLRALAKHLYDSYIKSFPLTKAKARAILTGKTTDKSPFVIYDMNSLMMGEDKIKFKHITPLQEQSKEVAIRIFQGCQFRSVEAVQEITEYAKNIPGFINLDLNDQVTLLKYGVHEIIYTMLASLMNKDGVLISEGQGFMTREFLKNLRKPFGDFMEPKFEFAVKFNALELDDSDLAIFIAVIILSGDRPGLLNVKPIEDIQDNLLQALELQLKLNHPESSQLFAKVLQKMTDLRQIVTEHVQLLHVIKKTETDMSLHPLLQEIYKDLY", "assay": "Agonist activity at PPARgamma in mouse RAW264.7 cells assessed as inhibition of LPS-induced NF-kB p65 phosphorylation at 10 uM preincubated for 1 hr followed by LPS stimulation and measured after 4 hrs by Western blot analysis", "type": "cell-based", "summary_of_the_method": "(§1)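 Western blot: RAW264.7 cells (2 × 10^6/well) pretreated 1 h with compound (10 µM), antagonist GW9662 (5 µM) where stated, then LPS 500 ng/mL for 4 h. Lysis on ice with PMSF, BCA-normalised protein on SDS gels, PVDF transfer, milk block, phospho- and total-protein primary antibodies, HRP secondary, ECL detection. Densitometry normalised to internal control; n = 3.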"}, "[9]": {"biological_target": "T1, Peroxisome proliferator-activated receptor gamma (Mus musculus)", "assay": "Agonist activity at PPARgamma in mouse RAW264.7 cells assessed as inhibition of LPS-induced IkB-alpha phosphorylation at Ser32/36 residues at 10 uM preincubated for 1 hr followed by LPS stimulation and measured after 4 hrs by Western blot analysis", "type": "cell-based", "summary_of_the_method": "as §1"}, "[10]": {"biological_target": "T1, Peroxisome proliferator-activated receptor gamma (Mus musculus)", "assay": "Agonist activity at PPARgamma in mouse RAW264.7 cells assessed as inhibition of LPS-induced ERk1/2 phosphorylation at Thr202/Tyr204 residues at 10 uM preincubated for 1 hr followed by LPS stimulation and measured after 4 hrs by Western blot analysis", "type": "cell-based", "summary_of_the_method": "as §1"}, "[11]": {"biological_target": "T1, Peroxisome proliferator-activated receptor gamma (Mus musculus)", "assay": "Agonist activity at PPARgamma in mouse RAW264.7 cells assessed as inhibition of LPS-induced MAPK p38 phosphorylation at Thr180/Tyr182 residues at 10 uM preincubated for 1 hr followed by LPS stimulation and measured after 4 hrs by Western blot analysis", "type": "cell-based", "summary_of_the_method": "as §1"}, "[12]": {"biological_target": "T1, Peroxisome proliferator-activated receptor gamma (Mus musculus)", "assay": "Agonist activity at PPARgamma in mouse RAW264.7 cells assessed as inhibition of LPS-induced NF-kB p65 phosphorylation at 10 uM preincubated for 1 hr followed by LPS stimulation and measured after 4 hrs in presence of PPARgamma antagonist GW9662 by Western blot analysis", "type": "cell-based", "summary_of_the_method": "as §1"}, "[13]": {"biological_target": "T1, Peroxisome proliferator-activated receptor gamma (Mus musculus)", "assay": "Agonist activity at PPARgamma in mouse RAW264.7 cells assessed as inhibition of LPS-induced IkB-alpha phosphorylation at Ser32/36 residues at 10 uM preincubated for 1 hr followed by LPS stimulation and measured after 4 hrs in presence of PPARgamma antagonist GW9662 by Western blot analysis", "type": "cell-based", "summary_of_the_method": "as §1"}, "[14]": {"biological_target": "T1, Peroxisome proliferator-activated receptor gamma (Mus musculus)", "assay": "Agonist activity at PPARgamma in mouse RAW264.7 cells assessed as inhibition of LPS-induced MAPK p38 phosphorylation at Thr180/Tyr182 residues at 10 uM preincubated for 1 hr followed by LPS stimulation and measured after 4 hrs in presence of PPARgamma antagonist GW9662 by Western blot analysis", "type": "cell-based", "summary_of_the_method": "as §1"}, "Pseudomonas aeruginosa": {"test_system": "Pseudomonas aeruginosa", "assay": "Growth inhibition of Pseudomonas aeruginosa PAO1 at 5 to 100 uM measured every 15 mins up to 12 hrs", "type": "organism-based", "conditions": "in vitro", "summary_of_the_method": "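Growth of P. aeruginosa PAO1 was run like the reporter assay. The overnight LB culture was diluted in fresh LB and mixed in equal parts with compound diluted in LB, then growth was monitored in 96-well plates.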"}}, "note": "Active and inactive are the calls of the source. The rule behind the calls is not given here."}
{"smiles": "O=C(Cc1ccc(F)cc1)Nc1ccc(CC2=CC(=O)OC2=CBr)cc1", "values": [{"measurement": "inhibition", "setting": "[1]", "result": 15.2, "unit": "%"}, {"measurement": "inhibition at 10 µM", "setting": "RAW264.7 [2]", "result": 73.7, "unit": "%"}, {"measurement": "viability at 48 h, 10 µM", "setting": "[3]", "result": 97, "unit": "%"}, {"measurement": "Activity", "setting": "RAW264.7 [4]", "result": 7524.7, "unit": "pg/mL"}, {"measurement": "Activity", "setting": "RAW264.7 [5]", "result": 18322, "unit": "pg/mL"}, {"measurement": "Activity", "setting": "RAW264.7 [6]", "result": 17, "unit": "pg/mL"}, {"measurement": "Activity", "setting": "RAW264.7 [7]", "result": 66.3, "unit": "pg/mL"}, {"measurement": "inhibition", "setting": "[8]", "result": "Active"}, {"measurement": "inhibition", "setting": "[9]", "result": "Active"}, {"measurement": "inhibition", "setting": "[10]", "result": "Active"}, {"measurement": "inhibition", "setting": "[11]", "result": "Active"}, {"measurement": "inhibition", "setting": "[12]", "result": "inactive"}, {"measurement": "inhibition", "setting": "[13]", "result": "inactive"}, {"measurement": "inhibition", "setting": "[14]", "result": "inactive"}, {"measurement": "growth inhibition (GI)", "setting": "Pseudomonas aeruginosa", "result": "Non-Toxic"}]}
{"smiles": "O=C(C=Cc1ccccc1)Nc1ccc(CC2=CC(=O)O/C2=C/Br)cc1", "values": [{"measurement": "inhibition", "setting": "[1]", "result": 11.8, "unit": "%"}, {"measurement": "inhibition at 10 µM", "setting": "RAW264.7 [2]", "result": 70, "unit": "%"}, {"measurement": "viability at 48 h, 10 µM", "setting": "[3]", "result": 104, "unit": "%"}, {"measurement": "Activity", "setting": "RAW264.7 [4]", "result": 7750, "unit": "pg/mL"}, {"measurement": "Activity", "setting": "RAW264.7 [5]", "result": 19550, "unit": "pg/mL"}, {"measurement": "Activity", "setting": "RAW264.7 [6]", "result": 19.6, "unit": "pg/mL"}, {"measurement": "Activity", "setting": "RAW264.7 [7]", "result": 75.3, "unit": "pg/mL"}, {"measurement": "inhibition", "setting": "[8]", "result": "Active"}, {"measurement": "inhibition", "setting": "[9]", "result": "Active"}, {"measurement": "inhibition", "setting": "[10]", "result": "Active"}, {"measurement": "inhibition", "setting": "[11]", "result": "Active"}, {"measurement": "inhibition", "setting": "[12]", "result": "inactive"}, {"measurement": "inhibition", "setting": "[13]", "result": "inactive"}, {"measurement": "inhibition", "setting": "[14]", "result": "inactive"}, {"measurement": "growth inhibition (GI)", "setting": "Pseudomonas aeruginosa", "result": "Non-Toxic"}]}
